In ChEMBL document CHEMBL3414479, “Structure-based lead optimization and biological evaluation of BAX direct activators as novel potential anticancer agents” (J Med Chem, 2015) one finds Ki and Activity data, which are given here for 10 compounds.

Assay [1] addresses Apoptosis regulator Bcl-2 (Homo sapiens, UniProt P10415). Briefly: Displacement of FITC-BIM from recombinant human Bcl-2 expressed in Escherichia coli after 30 mins by fluorescence polarization assay. The gist of the method:
(§1)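 Fluorescence polarization competition: serial compound dilutions in 20 mM Hepes-KOH pH 7.4, 150 mM NaCl with 50 nM FITC-BIM; after 5 min, E. coli-expressed recombinant protein added at 1 µM; polarization read after 30 min incubation. Triplicates; Ki from nonlinear regression of competitive binding curves.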
(In general: In fluorescence polarisation assays a small probe gives low polarisation when free and higher when bound to something large.)

The next assay addresses Bcl-2-like protein 1 (Homo sapiens, UniProt Q07817). Briefly: Displacement of FITC-BIM from recombinant human Bcl-XL expressed in Escherichia coli after 30 mins by fluorescence polarization assay. A digest of the protocol: as §1
For assay [2], the system named is MEF. Briefly: Induction of apoptosis in MEF assessed as appearance of fragmented nuclei and cell membrane blebbing at 15 uM after 24 hrs by DAPI staining. To be noted: Mus musculus. Format: functional, cell-based. The gist of the method:
(§2)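 MEF wild-type or knockout clones (Bcl2, Bad, Bid, Bak, Bax, Bax/Bak) treated 24 h with compound (15 µM for single-concentration data) or 0.1% DMSO vehicle; apoptosis scored by fragmented nuclei and membrane blebbing. EC50 values are means of three experiments with s.d.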

The subject of assay [3] is MEF. The assay is described as follows: Induction of apoptosis in Bcl2-deficient MEF assessed as appearance of fragmented nuclei and cell membrane blebbing at 15 uM after 24 hrs by DAPI staining. Type of assay: functional, cell-based. To be noted: Mus musculus. A digest of the protocol:
as §2

Assay [4] has as its system MEF. The assay is described as follows: Induction of apoptosis in Bad-deficient MEF assessed as appearance of fragmented nuclei and cell membrane blebbing at 15 uM after 24 hrs by DAPI staining. The conditions noted are these: Mus musculus. Type of assay: functional, cell-based. The gist of the method: as §2
The test system of assay [5] is MEF. The assay is described as follows: Induction of apoptosis in Bid-deficient MEF assessed as appearance of fragmented nuclei and cell membrane blebbing at 15 uM after 24 hrs by DAPI staining. The conditions noted are these: Mus musculus. Format: functional, cell-based. The gist of the method:
as §2

Assay [6] relates to MEF. The assay is described as follows: Induction of apoptosis in Bak-deficient MEF assessed as appearance of fragmented nuclei and cell membrane blebbing at 15 uM after 24 hrs by DAPI staining. The conditions noted are these: Mus musculus. Format: functional, cell-based. The gist of the method: as §2
Assay [7] has as its system MEF. The assay is described as follows: Induction of apoptosis in Bax-deficient MEF assessed as appearance of fragmented nuclei and cell membrane blebbing at 15 uM after 24 hrs by DAPI staining. To be noted: Mus musculus. Type of assay: functional, cell-based. The gist of the method:
as §2

Assay [8] has as its system MEF. The assay is described as follows: Induction of apoptosis in Bax/Bak-deficient MEF assessed as appearance of fragmented nuclei and cell membrane blebbing at 15 uM after 24 hrs by DAPI staining. Format: functional, cell-based. The conditions noted are these: Mus musculus. A digest of the protocol:
as §2

pKi: −log10 of the molar value. Active and inactive are the calls of the source. No cut-off for these calls is given here. Bounds are passed on as bounds.

Sequence of Bcl-2-like protein 1 (Q07817 whole entry, the tested form may be a part): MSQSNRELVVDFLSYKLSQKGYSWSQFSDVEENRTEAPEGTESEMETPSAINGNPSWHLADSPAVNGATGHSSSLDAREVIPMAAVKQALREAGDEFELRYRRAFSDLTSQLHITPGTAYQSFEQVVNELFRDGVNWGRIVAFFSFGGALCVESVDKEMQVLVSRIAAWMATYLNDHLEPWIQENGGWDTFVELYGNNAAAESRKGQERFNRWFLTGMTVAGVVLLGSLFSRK
Sequence of Apoptosis regulator Bcl-2 (P10415 whole entry): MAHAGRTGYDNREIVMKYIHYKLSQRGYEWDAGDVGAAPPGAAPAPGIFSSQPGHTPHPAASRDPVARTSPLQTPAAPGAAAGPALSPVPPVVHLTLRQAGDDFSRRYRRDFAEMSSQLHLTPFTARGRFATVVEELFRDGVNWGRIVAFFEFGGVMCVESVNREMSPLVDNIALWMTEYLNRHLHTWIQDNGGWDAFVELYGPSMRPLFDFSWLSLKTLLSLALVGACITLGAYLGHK

As for `CC1=NN(c2nc(-c3ccccc3)cs2)C(=O)/C1=C/c1ccc(-c2ccccc2)cc1`, the pKi (commonly the negative decadic logarithm of the Ki, by convention in mol/L) in assay [1] is 5.80; on Bcl-2-like protein 1, 5.51. Besides, the result in the assay on MEF [2], with MEF [3], with MEF [4], in the assay on MEF [5], in the assay on MEF [6] and in the assay on MEF [7] was Active. The outcome with MEF [8] was inactive.
As to `CCOc1ccccc1N/N=C1\C(=O)N(c2cc(O)cc(-c3ccccc3)c2)N=C1C`, the pKi (in [1]; on Bcl-2-like protein 1) was under 4.00 each time. Moreover, the result with MEF [2], with MEF [3], in the assay on MEF [4], in the assay with MEF [5] and in the assay on MEF [6] was Active. Moreover, the outcome in the assay on MEF [7] and in the assay with MEF [8] was inactive.
With `CCOc1ccccc1N/N=C1\C(=O)N(c2cc(O)cc(-c3ccc(C(C)C)cc3)c2)N=C1C`, the pKi in assay [1] was 5.72; at Bcl-2-like protein 1 it was 4.81. The result with MEF [2], with MEF [3], with MEF [4], in the assay with MEF [5], in the assay with MEF [6] and in the assay on MEF [7] was Active. For the same compound, the outcome with MEF [8] was inactive.
Regarding `CCOc1ccccc1CC(=O)C1C(=O)N(c2nc(-c3ccccc3)cs2)N=C1C` (stereo not given), the pKi (in [1]; at Bcl-2-like protein 1) was under 4.00 in each case. The result with MEF [2] and with MEF [8] was inactive.
Regarding `CCOc1ccccc1N/N=C1\C(=O)N(c2cc(O)cc(-c3cccc(N)c3)c2)N=C1C`, the pKi (in assay [1]; on Bcl-2-like protein 1) was under 4.00 in each case. In addition, the outcome in the assay on MEF [2], with MEF [3], in the assay on MEF [4], in the assay with MEF [5], in the assay with MEF [6] and with MEF [7] was Active. Also, the outcome in the assay with MEF [8] was inactive.
`CCOc1ccccc1C(=O)C(=O)C1C(=O)N(c2nc(-c3ccccc3)cs2)N=C1C` (stereo not given): the pKi (in assay [1]; on Bcl-2-like protein 1) was under 4.00 throughout. Besides, the result in the assay with MEF [2] and in the assay with MEF [8] was inactive.
As for `CC1=NN(c2nc(-c3ccccc3)cs2)C(=O)/C1=C/c1ncc[nH]1`, the pKi in assay [1] was 5.70; at Bcl-2-like protein 1, 5.17. In addition, the outcome with MEF [2], in the assay on MEF [3], in the assay on MEF [4], in the assay on MEF [5], in the assay on MEF [6] and in the assay with MEF [7] was Active. Moreover, in the assay on MEF [8], the result was inactive.
For `CCOc1ccccc1N/N=C1\C(=O)N(c2cc(O)cc(-c3cccs3)c2)N=C1C`, the pKi (in assay [1]; on Bcl-2-like protein 1) was under 4.00 in each case. Further, the outcome in the assay with MEF [2] and with MEF [8] was inactive.
`CCOc1ccccc1N/N=C1\C(=O)N(c2cc(O)cc(-c3ccncc3)c2)N=C1C`: the values for the negative-log Ki (pKi) (in assay [1]; on Bcl-2-like protein 1) were under 4.00 and 4.51, respectively. Also, the outcome in the assay on MEF [2], with MEF [3], in the assay with MEF [4], in the assay with MEF [5] and with MEF [6] was Active. For the same compound, the result with MEF [7] and in the assay with MEF [8] was inactive.
As for `CC1=NN(c2cc(O)cc(-c3ccc(N(C)C)cc3)c2)C(=O)/C1=N\Nc1ccc2ccccc2c1`, the figures for the pKi (in [1]; on Bcl-2-like protein 1) were 4.47 and 5.47, respectively. Further, the outcome in the assay with MEF [2], in the assay on MEF [3], in the assay with MEF [4], with MEF [5] and in the assay with MEF [6] was Active. Also, the result in the assay on MEF [7] and with MEF [8] was inactive.
